pIC50: −log10 of the molar value. Active and inactive are the calls of the source. The rule behind the calls is not given here.
Legend:
HL-60 [1] = experiment: Induction of cell cycle arrest in human HL60 cells assessed as accumulation at G1 phase at 10 uM after 48 hrs by propidium iodide staining based flow cytometry (reference value: 60.4 +/- 0.4%); format: functional
U-937 [2] = experiment: Induction of cell cycle arrest in human U937 cells assessed as accumulation at G1 phase at 1 uM after 24 hrs by propidium iodide staining based flow cytometry (reference value: 49.8 +/- 1.5%); format: functional
U-937 [3] = experiment: Induction of apoptosis in human U937 cells assessed as pro-caspase-9 cleavage by Western blotting method; format: functional, cell-based
In short: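 U937 cells exposed to increasing concentrations of the flavonol and harvested at 24 h. Lysates were immunoblotted with antibodies that detect both the pro-caspases and their cleaved forms.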

HL-60 [4] = experiment: Induction of cell cycle arrest in human HL60 cells assessed as accumulation at G1 phase at 1 uM after 12 hrs by propidium iodide staining based flow cytometry (reference value: 57.2 +/- 0.9%); format: functional
HL-60 [5] = experiment: Induction of cell cycle arrest in human HL60 cells assessed as accumulation at S phase at 3 uM after 48 hrs by propidium iodide staining based flow cytometry (reference value: 15.3 +/- 0.1%); format: functional
HL-60 [6] = experiment: Induction of cell cycle arrest in human HL60 cells assessed as accumulation at S phase at 1 uM after 48 hrs by propidium iodide staining based flow cytometry (reference value: 15.3 +/- 0.1%); format: functional
HL-60 [7] = experiment: Induction of cell cycle arrest in human HL60 cells assessed as accumulation at G2/M phase at 3 uM after 24 hrs by propidium iodide staining based flow cytometry (reference value: 22.5 +/- 0.9%); format: functional
HL-60 [8] = experiment: Induction of cell cycle arrest in human HL60 cells assessed as accumulation at G2/M phase at 1 uM after 24 hrs by propidium iodide staining based flow cytometry (reference value: 22.5 +/- 0.9%); format: functional
HL-60 [9] = experiment: Induction of apoptosis in human HL60 cells assessed as pro-caspase-4 processing by Western blotting method; format: functional, cell-based
HL-60 [10] = experiment: Increase in TRAIL expression in human HL60 cells at 10 30 uM after 24 hrs by immunoblotting method; format: functional, cell-based
In short: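 HL-60 and U937 cells were treated with increasing concentrations for 24 h. Lysates were immunoblotted for TRAIL, DR4 and DR5.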

HL-60 [11] = experiment: Induction of apoptosis in human HL60 cells assessed as pro-caspase-8 processing at 3 and 10 uM after 6 to 24 hrs by immunoblotting method; format: functional, cell-based
In short: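 Kinetic and dose-response immunoblots. Cells were treated, harvested at the indicated times, and probed with antibodies that detect both procaspase-8/-9 and their cleaved fragments.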

U-937 [12] = experiment: Induction of cell cycle arrest in human U937 cells assessed as accumulation at G1 phase at 1 uM after 12 hrs by propidium iodide staining based flow cytometry (reference value: 45.8 +/- 0.8%); format: functional
U-937 [13] = experiment: Induction of cell cycle arrest in human U937 cells assessed as accumulation at G2/M phase at 3 uM after 24 hrs by propidium iodide staining based flow cytometry (reference value: 22.8 +/- 1.6%); format: functional
HL-60 [14] = experiment: Induction of cell cycle arrest in human HL60 cells assessed as accumulation at G2/M phase at 10 uM after 24 hrs by propidium iodide staining based flow cytometry (reference value: 22.5 +/- 0.9%); format: functional
MOLT-3 = experiment: Effect on Bax expression in human MOLT3 cells by Western blotting method; format: functional, cell-based
In short: (§1)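 Cells were exposed to a range of compound concentrations and harvested at 24 h. Lysates were immunoblotted for caspase proforms and cleaved forms, and for Bcl-2 family proteins.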

U-937 [15] = experiment: Induction of cell cycle arrest in human U937 cells assessed as accumulation at S phase at 3 uM after 12 hrs by propidium iodide staining based flow cytometry (reference value: 20.5 +/- 0.8%); format: functional
U-937 [16] = experiment: Induction of cell cycle arrest in human U937 cells assessed as accumulation at S phase at 10 uM after 48 hrs by propidium iodide staining based flow cytometry (reference value: 18.9 +/- 0.2%); format: functional
HL-60 [17] = experiment: Induction of apoptosis in human HL60 cells assessed as increase in caspase 9 activity using LEHD-pNA substrate at 10 uM after 24 hrs; format: functional
In short: (§2)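 Cells were given 10 µM for 24 h. Lysates were assayed for cleavage of DEVD-pNA (caspase-3/7), IETD-pNA (caspase-8) and LEHD-pNA (caspase-9). Results are expressed as fold over control, from three independent experiments in triplicate.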

[18] = target: c-Jun N-terminal kinase, JNK (Homo sapiens) (UniProt P45983+P53779+P45984); experiment: Increase in JNK/SAPK phosphorylation in human HL60 cells at 10 to 30 uM after 2 to 6 hrs by Western blotting method; format: cell-based; details: HL-60
In short: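 HL-60 cells were incubated for a time course. Extracts were immunoblotted with phospho-specific antibodies for ERK 1/2, JNK/SAPK and p38MAPK. Membranes were then stripped and reprobed for the total kinases as loading controls.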

U-937 [19] = experiment: Induction of cell cycle arrest in human U937 cells assessed as accumulation at G1 phase at 3 uM after 24 hrs by propidium iodide staining based flow cytometry (reference value: 49.8 +/- 1.5%); format: functional
U-937 [20] = experiment: Induction of cell cycle arrest in human U937 cells assessed as accumulation at G2/M phase at 1 uM after 24 hrs by propidium iodide staining based flow cytometry (reference value: 22.8 +/- 1.6%); format: functional
HL-60 [21] = experiment: Induction of apoptosis in human HL60 cells assessed as increase in caspase 8 activity using IETD-pNA substrate at 10 uM after 24 hrs; format: functional; in short: as §2
HL-60 [22] = experiment: Induction of cell cycle arrest in human HL60 cells assessed as accumulation at subG1 phase at 10 uM after 12 hrs by propidium iodide staining based flow cytometry (reference value: 6.1 +/- 0.5%); format: functional
U-937 [23] = experiment: Induction of cell cycle arrest in human U937 cells assessed as accumulation at G1 phase at 3 uM after 48 hrs by propidium iodide staining based flow cytometry (reference value: 51.9 +/- 0.9%); format: functional
U-937 [24] = experiment: Induction of apoptosis in human U937 cells assessed as pro-caspase-4 processing by Western blotting method; format: functional, cell-based; in short: as §1
U-937 [25] = experiment: Induction of cell cycle arrest in human U937 cells assessed as accumulation at G1 phase at 10 uM after 12 hrs by propidium iodide staining based flow cytometry (reference value: 45.8 +/- 0.8%); format: functional
U-937 [26] = experiment: Induction of cell cycle arrest in human U937 cells assessed as accumulation at G2/M phase at 10 uM after 48 hrs by propidium iodide staining based flow cytometry (reference value: 19.1 +/- 1.1%); format: functional
[27] = Cytotoxicity against human HL60/MX1 cells after 72 hrs by MTT assay; format: functional, cell-based; details: HL60/MX1, 72 h
In short: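 MTT colorimetric assay with 72 h continuous exposure. IC50 was fitted per experiment by non-linear regression. Values are means with SE from at least three independent experiments, each run in triplicate.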

U-937 [28] = experiment: Induction of cell cycle arrest in human U937 cells assessed as accumulation at G2/M phase at 1 uM after 12 hrs by propidium iodide staining based flow cytometry (reference value: 24.2 +/- 1.2%); format: functional
HL-60 [29] = experiment: Induction of apoptosis in human HL60 cells at 30 uM after 24 hrs by propidium iodide staining based flow cytometry (reference value: 3.8 +/- 0.6%); format: functional
HL-60 [30] = experiment: Induction of apoptosis in human HL60 cells assessed as pro-caspase-6 cleavage by Western blotting method; format: functional, cell-based; in short: as §1

## O=c1c(O)c(-c2ccc(Br)cc2)oc2ccccc12
HL-60 [1]
  Activity: 18.4%
U-937 [2]
  Activity: 47.4%
U-937 [3]
  Activity: Active
HL-60 [4]
  Activity: 56.2%
HL-60 [5]
  Activity: 22.1%
HL-60 [6]
  Activity: 15.5%
HL-60 [7]
  Activity: 21.8%
HL-60 [8]
  Activity: 22.5%
HL-60 [9]
  Activity: Active
HL-60 [10]
  Activity: Active
HL-60 [11]
  Activity: Active
U-937 [12]
  Activity: 45.8%
U-937 [13]
  Activity: 21.7%
HL-60 [14]
  Activity: 12.6%
MOLT-3
  Activity: inactive
U-937 [15]
  Activity: 22.4%
U-937 [16]
  Activity: 11.9%
HL-60 [17]
  fold change (FC): 1.8
[18]
  Activity: Active
U-937 [19]
  Activity: 42.3%
U-937 [20]
  Activity: 25.2%
HL-60 [21]
  fold change (FC): 1.7
HL-60 [22]
  Activity: 8.9%
U-937 [23]
  Activity: 38.5%
U-937 [24]
  Activity: Active
U-937 [25]
  Activity: 47.6%
U-937 [26]
  Activity: 7%
[27]
  pIC50: 5.19
U-937 [28]
  Activity: 25.1%
HL-60 [29]
  Activity: 51.8%
HL-60 [30]
  Activity: Active
